Experimental data published in ChEMBL document CHEMBL1154500, “Mechanism-based inhibitors of MenE, an acyl-CoA synthetase involved in bacterial menaquinone biosynthesis” (Bioorg Med Chem Lett, 2008).
Active and inactive are the calls of the source. No cut-off for these calls is given here.

Experiments:
[1] = Inhibition of Escherichia coli Histidine6-tagged 5 uM MenE expressed in Escherichia coli BL21 cells coexpressing Mycobacterium tuberculosis Histidine6-tagged 100 nM MenB assessed as formation of DHNA-CoA by coupled assay
In short: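 Counter-assay in the coupled format using separately purified His6-tagged E. coli MenE and M. tuberculosis MenB. MenB was limiting (100 nM) and MenE in excess (5 μM), to test for direct MenB inhibition. The read-out was DHNA-CoA formation.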

[2] = system: Mycolicibacterium smegmatis; assay: Growth inhibition of Mycobacterium smegmatis upto 300 uM; assay type: functional, organism-based
[3] = Inhibition of Escherichia coli Histidine6-tagged 20 nM MenE expressed in Escherichia coli BL21 cells coexpressing Mycobacterium tuberculosis Histidine6-tagged 7.2 uM MenB assessed as formation of DHNA-CoA by coupled assay
In short: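 Coupled MenE–MenB assay. E. coli MenE and M. tuberculosis MenB each carried an N-terminal His6 tag, were expressed separately in E. coli BL21, and were affinity-purified. Reactions contained MenB (7.2 μM), ATP, CoA and OSB (each 240 μM), and inhibitor (0–200 μM), and were started by adding MenE (20 nM final). DHNA-CoA formation was followed at 392 nm to derive IC50.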

| Structure (SMILES) | inhibition [1] | inhibition [2] | IC50 [3] |
| --- | --- | --- | --- |
| C=C(CCC(=O)NS(=O)(=O)OC[C@H]1O[C@@H](n2cnc3c(N)ncnc32)[C@H](O)[C@@H]1O)c1ccccc1C(=O)OC | inactive | inactive | > 200 µM |
| C=C(CC/C=C/S(=O)(=O)NC[C@H]1O[C@@H](n2cnc3c(N)ncnc32)[C@H](O)[C@@H]1O)c1ccccc1C(=O)OC | inactive | inactive | > 200 µM |
| COC(=O)c1ccccc1C(=O)CCC(=O)NS(=O)(=O)NC[C@H]1O[C@@H](n2cnc3c(N)ncnc32)[C@H](O)[C@@H]1O | inactive | inactive | 34.1 µM |
| COC(=O)c1ccccc1C(=O)CC/C=C/S(=O)(=O)NC[C@H]1O[C@@H](n2cnc3c(N)ncnc32)[C@H](O)[C@@H]1O | inactive | inactive | 5.7 µM |
| COC(=O)c1ccccc1C(=O)CCC(=O)NS(=O)(=O)OC[C@H]1O[C@@H](n2cnc3c(N)ncnc32)[C@H](O)[C@@H]1O | inactive | inactive | 38 µM |
| C=C(CCC(=O)NS(=O)(=O)NC[C@H]1O[C@@H](n2cnc3c(N)ncnc32)[C@H](O)[C@@H]1O)c1ccccc1C(=O)OC | inactive | inactive | > 200 µM |
